# Active and inactive are the calls of the source. The calls are words filed in the database; no cut-off is given here.
# Tests used:
# Candida albicans = assay: Antifungal activity against Candida albicans DSM 1665 assessed as growth inhibition; type: functional
# SK-OV-3 = assay: Antiproliferative activity against human SK-OV-3 cells assessed as cell growth inhibition; type: functional, cell-based
# In short: (§1)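 IC50 (μM) determined against mammalian cell lines from the DSMZ ACC collection (SK-OV-3 without an ACC number), with epothilone B run in parallel as reference.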
# MCF7 = assay: Antiproliferative activity against human MCF7 cells assessed as cell growth inhibition; type: functional, cell-based; in short: as §1
# Acinetobacter baumannii = assay: Antibacterial activity against Acinetobacter baumannii DSM 30008 assessed as bacterial growth inhibition; type: functional
# KB 3-1 = assay: Antiproliferative activity against human KB-3-1 cells assessed as cell growth inhibition; type: functional, cell-based; in short: as §1
# PC-3 = assay: Antiproliferative activity against human PC-3 cells assessed as cell growth inhibition; type: functional, cell-based; in short: as §1
# Rhodotorula glutinis = assay: Antifungal activity against Rhodotorula glutinis DSM 10134 assessed as growth inhibition; type: functional
# Mucor hiemalis = assay: Antifungal activity against Mucor hiemalis DSM 2656 assessed as growth inhibition; type: functional
# [1] = Antiproliferative activity against mouse L929 cells assessed as cell growth inhibition; type: toxicity, cell-based; in short: as §1
# [2] = tested on: Chromobacterium violaceum; assay: Antibacterial activity against Chromobacterium violaceum DSM 30191 assessed as bacterial growth inhibition; type: functional
# Bacillus subtilis = assay: Antibacterial activity against Bacillus subtilis DSM 10 assessed as bacterial growth inhibition; type: functional
# In short: (§2)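 Growth inhibition read as minimum inhibitory concentration (μg/mL) against strains from DSMZ. A positive-control antibiotic was run alongside.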
# A-431 = assay: Antiproliferative activity against human A-431 cells assessed as cell growth inhibition; type: functional, cell-based; in short: as §1
# A549 = assay: Antiproliferative activity against human A549 cells assessed as cell growth inhibition; type: functional, cell-based; in short: as §1
# Pseudomonas aeruginosa = assay: Antibacterial activity against Pseudomonas aeruginosa DSM 19882 assessed as bacterial growth inhibition; type: functional
# [3] = tested on: Mycolicibacterium smegmatis; assay: Antibacterial activity against Mycolicibacterium smegmatis ATCC 700084 assessed as bacterial growth inhibition; type: functional
# [4] = tested on: Schizosaccharomyces pombe; assay: Antifungal activity against Schizosaccharomyces pombe DSM 70572 assessed as growth inhibition; type: functional
# Staphylococcus aureus = assay: Antibacterial activity against Staphylococcus aureus DSM 346 assessed as bacterial growth inhibition; type: functional; in short: as §2
# Escherichia coli = assay: Antibacterial activity against Escherichia coli DSM 1116 assessed as bacterial growth inhibition; type: functional
# Wickerhamomyces anomalus = assay: Antifungal activity against Wickerhamomyces anomalus DSM 6766 assessed as growth inhibition; type: functional
Structure (SMILES),inhibition (Candida albicans),IC50 (SK-OV-3),IC50 (MCF7),inhibition (Acinetobacter baumannii),IC50 (KB 3-1),IC50 (PC-3),inhibition (Rhodotorula glutinis),inhibition (Mucor hiemalis),IC50 [1],inhibition [2],MIC (Bacillus subtilis),IC50 (A-431),IC50 (A549),inhibition (Pseudomonas aeruginosa),inhibition [3],inhibition [4],MIC (Staphylococcus aureus),inhibition (Escherichia coli),inhibition (Wickerhamomyces anomalus),other results
C[C@@]12CC3=C(C(=O)C=CC3=O)[C@@H]3OC(=O)[C@@]4(CC[C@@H]1O2)O[C@@H]34,inactive,30 µM,4200 nM,inactive,22 µM,19 µM,inactive,inactive,6 µM,inactive,67 µg/mL,6.5 µM,57 µM,inactive,inactive,inactive,67 µg/mL,inactive,inactive,
C/C(=C\c1csc(C)n1)[C@@H]1C[C@@H]2O[C@]2(C)CCC[C@H](C)[C@H](O)[C@@H](C)C(=O)C(C)(C)[C@@H](O)CC(=O)O1 [PATUPILONE],,0.00018 µM,0.03 nM,,3.4e-05 µM,0.00028 µM,,,0.00043 µM,,8.3 µg/mL,5.1e-05 µM,5.3e-05 µM,,,,0.21 µg/mL,,,MIC (Candida albicans): 8.3 µg/mL; MIC (Acinetobacter baumannii): 0.26 µg/mL; MIC (Rhodotorula glutinis): 2.1 µg/mL; MIC (Mucor hiemalis): 4.2 µg/mL; MIC [2]: 0.42 µg/mL; MIC (Pseudomonas aeruginosa): 0.21 µg/mL; MIC [3]: 1.7 µg/mL; MIC [4]: 4.2 µg/mL; MIC (Escherichia coli): 1.7 µg/mL; MIC (Wickerhamomyces anomalus; Hansenula anomala): 8.3 µg/mL
C[C@@]12Cc3c(O)ccc(O)c3[C@@H]3OC(=O)[C@@]4(CC[C@@H]1O2)O[C@@H]34,inactive,47 µM,1900 nM,inactive,6.7 µM,18 µM,inactive,inactive,2.1 µM,inactive,17 µg/mL,3.5 µM,19 µM,inactive,inactive,inactive,,inactive,inactive,
